From paper PMC3268354 (Bioorganic & Medicinal Chemistry Letters, 2012)

These molecules were tested on cPLA2α (assay: reported cPLA2α inhibition of training and test set compounds). Conditions: assigned from reported activity of training set compounds.
Type: biochemical

Molecule	Class (activity class assigned for HipHop refine model)
CCCCCCCCCCCCCCC(=O)C(=O)NCCCC(=O)O [Compound 1]	Active
O=C(COc1ccc(SCCCCCc2ccccc2)cc1)COc1ccc(C(=O)O)cc1 [Compound 6]	Highly active
CCCCCCCCCCOc1ccc(OCC(=O)COc2ccc(C(=O)O)cc2)cc1 [Compound 7]	Highly active
O=C(COc1ccc(SCCCCSc2nccs2)cc1)COc1ccc(C(=O)O)cc1 [Compound 14]	Active
O=C(COc1ccc(C(=O)O)cc1)COc1ccc(C(=O)NCCCCc2ccccc2)cc1 [Compound 16]	Inactive
CN(CCc1ccccc1)C(=O)CSc1ccc(OCC(=O)COc2ccc(C(=O)O)cc2)cc1 [Compound 17]	Inactive
Cn1ccnc1SCCCCOc1ccc(OCC(=O)COc2ccc(C(=O)O)cc2)cc1 [Compound 18]	Inactive

What follows are molecules tested on cPLA2α-mediated AA release in human monocytes (assay: cPLA2α-mediated AA release in Ca2+-ionophore A23187-stimulated human monocytes). Conditions: human monocytes stimulated with A23187.
Type: cell-based
Procedure, shortened: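 Human monocytes were stimulated with Ca2+-ionophore A23187 in the presence of test compound, and arachidonic acid release was measured. Inhibition is expressed as IC50. A reference cPLA2α inhibitor was run as an assay control.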

Molecule	inhibition of AA release
N-{(2S,4R)-4-(biphenyl-2-ylmethyl-isobutyl-amino)-1-[2-(2,4-difluorobenzoyl)-benzoyl]-pyrrolidin-2-ylmethyl}-3-[4-(2,4-dioxothiazolidin-5-ylidenemethyl)-phenyl]acrylamide [Compound 43]	inhibited AA release as expected
